{"source": "ChEMBL document CHEMBL3739355", "about": "“Design, synthesis and evaluation of bitopic arylpiperazinephenyl-1,2,4-oxadiazoles as preferential dopamine D3 receptor ligands” (Bioorg Med Chem, 2016)", "key": {"D(3) dopamine receptor [1]": {"biological_target": "T1, D(3) dopamine receptor (Homo sapiens, UniProt P35462)", "T1 sequence (P35462 whole entry)": "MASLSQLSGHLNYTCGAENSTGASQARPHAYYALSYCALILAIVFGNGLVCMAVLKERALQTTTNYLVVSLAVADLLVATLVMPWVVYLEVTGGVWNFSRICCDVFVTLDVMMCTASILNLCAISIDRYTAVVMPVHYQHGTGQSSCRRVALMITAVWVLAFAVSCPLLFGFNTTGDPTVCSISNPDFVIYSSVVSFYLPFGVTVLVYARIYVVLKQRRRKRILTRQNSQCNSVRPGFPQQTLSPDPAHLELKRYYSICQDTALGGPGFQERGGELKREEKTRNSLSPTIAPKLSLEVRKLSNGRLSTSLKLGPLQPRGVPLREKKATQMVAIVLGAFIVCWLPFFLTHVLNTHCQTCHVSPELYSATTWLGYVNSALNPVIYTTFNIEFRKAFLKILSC", "test": "Displacement of [3H]-sulpiride from human dopamine D3 receptor expressed in HEK293 cells at 0.1 uM after 150 mins by liquid scintillation counting", "assay_type": "cell-based", "outline": "(§1)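 Transiently PEI-transfected HEK293 cells expressing human D2R or D3R, serum-free, rinsed ice-cold. Each ligand at a single concentration competed at 4 °C for 150 min with [³H]-sulpiride: 2.2 nM for D2R, 4.4 nM for D3R. Unbound label removed by three washes in ice-cold MEM/10 mM HEPES pH 7.4. Cells were lysed in 1% SDS and bound radioactivity read by liquid scintillation.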"}, "D(2) dopamine receptor [2]": {"biological_target": "T2, D(2) dopamine receptor (Homo sapiens, UniProt P14416)", "T2 sequence (P14416 whole entry)": "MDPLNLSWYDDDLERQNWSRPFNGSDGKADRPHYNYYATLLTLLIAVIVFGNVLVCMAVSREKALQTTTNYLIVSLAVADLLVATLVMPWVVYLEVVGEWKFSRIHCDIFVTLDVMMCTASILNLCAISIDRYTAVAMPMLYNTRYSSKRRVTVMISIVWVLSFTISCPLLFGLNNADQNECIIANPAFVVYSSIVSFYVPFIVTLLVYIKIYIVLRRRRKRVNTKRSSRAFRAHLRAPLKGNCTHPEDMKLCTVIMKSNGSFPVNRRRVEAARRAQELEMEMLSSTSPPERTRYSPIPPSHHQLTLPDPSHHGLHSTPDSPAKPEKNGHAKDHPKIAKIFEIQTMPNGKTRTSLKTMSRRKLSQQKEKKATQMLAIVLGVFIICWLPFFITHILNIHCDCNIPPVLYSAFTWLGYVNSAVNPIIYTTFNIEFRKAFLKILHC", "test": "Displacement of [3H]-sulpiride from human dopamine D2 receptor expressed in HEK293 cells at 0.1 uM after 150 mins by liquid scintillation counting", "assay_type": "cell-based", "outline": "as §1"}, "D(2) dopamine receptor [3]": {"biological_target": "T2, D(2) dopamine receptor", "test": "Displacement of [3H]-sulpiride from human dopamine D2 receptor expressed in HEK293 cells after 150 mins by liquid scintillation counting", "assay_type": "cell-based", "outline": "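HEK293 cells grown in MEM with 10% FBS and penicillin/streptomycin, PEI-transfected with human D2R plasmid (medium changed at 4 h, grown 24 h), then seeded and cultured overnight. Rinsed with ice-cold serum-free MEM, incubated with 2.2 nM [³H]-sulpiride plus varying ligand concentrations at 4 °C for 150 min. Washed three times in ice-cold MEM/10 mM HEPES pH 7.4, lysed in 1% SDS, scintillation counted. IC50 came from nonlinear regression curve fits.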"}, "D(3) dopamine receptor [4]": {"biological_target": "T1, D(3) dopamine receptor", "test": "Displacement of [3H]-sulpiride from human dopamine D3 receptor expressed in HEK293 cells at 1 uM after 150 mins by liquid scintillation counting", "assay_type": "cell-based", "outline": "as §1"}, "D(2) dopamine receptor [5]": {"biological_target": "T2, D(2) dopamine receptor", "test": "Displacement of [3H]-sulpiride from human dopamine D2 receptor expressed in HEK293 cells at 1 uM after 150 mins by liquid scintillation counting", "assay_type": "cell-based", "outline": "as §1"}, "D(3) dopamine receptor [6]": {"biological_target": "T1, D(3) dopamine receptor", "test": "Displacement of [3H]-sulpiride from human dopamine D3 receptor expressed in HEK293 cells after 150 mins by liquid scintillation counting", "assay_type": "cell-based"}, "Homo sapiens": {"species": "Homo sapiens", "test": "Selectivity ratio of Ki for human dopamine D2 receptor to Ki for human dopamine D3 receptor"}}, "note": "Values joined by “and” are separate entries in the source; they are usually repeats but may differ in a detail not shown here. Equal entries are not always repeated."}
{"smiles": "Clc1ccc(N2CCN(CCCCNc3noc(-c4ccccn4)n3)CC2)c(Cl)c1", "values": [{"measurement": "inhibition", "setting": "D(3) dopamine receptor [1]", "result": "9.5% and 14.8%"}, {"measurement": "inhibition", "setting": "D(2) dopamine receptor [2]", "result": "7.8% and 17.9%"}]}
{"smiles": "FC(F)(F)c1cccc(N2CCN(CCCCNc3noc(-c4ccccc4)n3)CC2)c1", "values": [{"measurement": "inhibition", "setting": "D(3) dopamine receptor [1]", "result": 35.3, "unit": "%"}, {"measurement": "inhibition", "setting": "D(2) dopamine receptor [2]", "result": 19.8, "unit": "%"}]}
{"smiles": "O=C(NCCCCN1CCN(c2ccc(Cl)cc2Cl)CC1)c1cc2ccccc2[nH]1", "values": [{"measurement": "Ki", "setting": "D(2) dopamine receptor [3]", "result": "> 23.9", "unit": "µM"}]}
{"smiles": "CCCN(CCCCN1CCN(c2cccc(Cl)c2Cl)CC1)c1noc(-c2ccccc2)n1", "values": [{"measurement": "inhibition", "setting": "D(3) dopamine receptor [4]", "result": 22.1, "unit": "%"}, {"measurement": "inhibition", "setting": "D(2) dopamine receptor [5]", "result": 50.1, "unit": "%"}]}
{"smiles": "Clc1ccc(N2CCN(CCCCNc3noc(-c4ccccc4)n3)CC2)cc1", "values": [{"measurement": "inhibition", "setting": "D(2) dopamine receptor [2]", "result": "-2.6% and 8.3%"}, {"measurement": "Ki", "setting": "D(3) dopamine receptor [6]", "result": 0.27, "unit": "µM"}, {"measurement": "Ki", "setting": "D(2) dopamine receptor [3]", "result": 79.6, "unit": "µM"}, {"measurement": "Ratio Ki", "setting": "Homo sapiens", "result": 297}]}
{"smiles": "N#Cc1ccc(-c2nc(NCCCCN3CCN(c4ccc(Cl)cc4Cl)CC3)no2)cc1", "values": [{"measurement": "inhibition", "setting": "D(3) dopamine receptor [1]", "result": "36.6% and 11.8%"}, {"measurement": "inhibition", "setting": "D(2) dopamine receptor [2]", "result": "8.8% and 22.8%"}]}
{"smiles": "Clc1ccc(N2CCN(CCCCNc3noc(-c4ccc(Br)cc4)n3)CC2)c(Cl)c1", "values": [{"measurement": "inhibition", "setting": "D(3) dopamine receptor [1]", "result": 14.2, "unit": "%"}, {"measurement": "inhibition", "setting": "D(2) dopamine receptor [2]", "result": 12.7, "unit": "%"}]}
{"smiles": "Clc1ccc(N2CCN(CCCCNc3noc(-c4ccccc4)n3)CC2)c(Cl)c1", "note": "[listing 1 of 3 here]", "values": [{"measurement": "Ratio Ki", "setting": "Homo sapiens", "result": "7.7 and 4.4"}]}
{"smiles": "Clc1ccc(-c2nc(NCCCCN3CCN(c4ccc(Cl)cc4Cl)CC3)no2)cc1", "values": [{"measurement": "inhibition", "setting": "D(3) dopamine receptor [1]", "result": "33.8% and 16.6%"}, {"measurement": "inhibition", "setting": "D(2) dopamine receptor [2]", "result": "15.2% and 40%"}]}
{"smiles": "CCCN(CCCCN1CCN(c2ccccc2F)CC1)c1noc(-c2ccccc2)n1", "values": [{"measurement": "inhibition", "setting": "D(3) dopamine receptor [4]", "result": 3.2, "unit": "%"}, {"measurement": "inhibition", "setting": "D(2) dopamine receptor [5]", "result": 10.6, "unit": "%"}]}
{"smiles": "COc1ccccc1-c1nc(NCCCCN2CCN(c3ccc(Cl)cc3Cl)CC2)no1", "values": [{"measurement": "inhibition", "setting": "D(3) dopamine receptor [1]", "result": "4.2% and 7.7%"}, {"measurement": "inhibition", "setting": "D(2) dopamine receptor [2]", "result": "5.6% and 5.4%"}]}
{"smiles": "Clc1cccc(-c2nc(NCCCCN3CCN(c4ccc(Cl)cc4Cl)CC3)no2)c1", "values": [{"measurement": "inhibition", "setting": "D(3) dopamine receptor [1]", "result": "37% and 41.5%"}, {"measurement": "inhibition", "setting": "D(2) dopamine receptor [2]", "result": "28.3% and 40.4%"}]}
{"smiles": "Clc1ccc(N2CCN(CCCCNc3noc(-c4ccccc4)n3)CC2)c(Cl)c1", "note": "[listing 2 of 3 here]", "values": [{"measurement": "Ki", "setting": "D(3) dopamine receptor [6]", "result": 0.29, "unit": "µM"}, {"measurement": "Ki", "setting": "D(2) dopamine receptor [3]", "result": 1.29, "unit": "µM"}]}
{"smiles": "Fc1ccccc1N1CCN(CCCCNc2noc(-c3ccccc3)n2)CC1", "values": [{"measurement": "inhibition", "setting": "D(3) dopamine receptor [1]", "result": 50.7, "unit": "%"}, {"measurement": "inhibition", "setting": "D(2) dopamine receptor [2]", "result": 69.8, "unit": "%"}]}
{"smiles": "Clc1ccc(N2CCN(CCCCNc3noc(-c4ccccc4)n3)CC2)c(Cl)c1", "note": "[listing 3 of 3 here]", "values": [{"measurement": "Ki", "setting": "D(3) dopamine receptor [6]", "result": 0.81, "unit": "µM"}, {"measurement": "Ki", "setting": "D(2) dopamine receptor [3]", "result": 6.23, "unit": "µM"}]}
{"smiles": "CCCN(CCCCN1CCN(c2ccc(Cl)cc2Cl)CC1)c1noc(-c2ccccc2)n1", "values": [{"measurement": "inhibition", "setting": "D(3) dopamine receptor [4]", "result": 15.1, "unit": "%"}, {"measurement": "inhibition", "setting": "D(2) dopamine receptor [5]", "result": -0.6, "unit": "%"}]}
{"smiles": "CCCN(CCCCN1CCN(c2cccc(C(F)(F)F)c2)CC1)c1noc(-c2ccccc2)n1", "values": [{"measurement": "inhibition", "setting": "D(3) dopamine receptor [4]", "result": 9.7, "unit": "%"}, {"measurement": "inhibition", "setting": "D(2) dopamine receptor [5]", "result": 17.8, "unit": "%"}]}
